HIV Env fusion: blocks HIV Env-driven cell-cell fusion; HeLa-JRFL Env/CEM21 cell fusion, luciferase; inhibition, % at 12.3 µM; actives 1.1% (n = 360,000);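 active = mean replicate inhibition score of at least 50 and every replicate individually at or above 50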;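 note: 0% = plate neutral controls and 100% = maraviroc near 300 nM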
Cneo AK release: causes C. neoformans cell lysis | adenylate kinase release luminescence, 4 h; normalised: neutral wells 0, clomiphene wells 100 | actives 0.2% (n = 360,000) | AID 651654 | lysis activity, % at 15 µM;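 active = mean lysis activity across replicates of at least 80%, whatever share of replicates individually reach that level; inactive = mean lysis activity below 80%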
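Assay system: log-phase C. neoformans yeast / Quantity: yeast cell density of 5 × 10^6 cells/mL / Medium: fresh YPD growth medium / Compound: single dose / Timing: static 4 h at 37 °C with compound, 1 h detection / Measured by: adenylate kinase release luminescence / Read-out: lysis from increased AK signal / Benchmarks: Clomiphene as positive lysis control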
Rtt109 Vps75: blocks Candida albicans Rtt109/Vps75 acetyltransferase activity; purified Rtt109/Vps75, ThioGlo CoA-SH fluorescence, 4 h; inhibition, % at 34.9 µM; actives 0.16% (n = 330,000); AID 540336;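 active = inhibition of at least 50% in every replicate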
miR-122 sensor: blocks miR-122 activity in Huh7 sensor cells; Huh7 miR-122 Renilla luciferase sensor, 48 h; neutral wells = 0, positive control = 100; activation (reporter increase), % at 12.5 µM; actives 0.3% (n = 340,000); AID 602342;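 active = mean replicate activation score at least 90 and every replicate individually at or above 90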;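 note: higher luciferase means less miR-122 activity so hits act as miR-122 inhibitors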
INS-1E GSIS act: primary screen for activators of insulin secretion dependent on glucose, INS-1E cells, GLuc reporter luminescence; INS-1E GLuc reporter insulin secretion, 2-3 h; activation, % at 16.6 µM; actives 0.61% (n = 370,000);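 active = lowest replicate activation of at least 40%, so every replicate reaches that level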;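 note: 0% = median of neutral control wells and 100% = median of IBMX positive control wells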
dFosB act: mouse delta FosB homodimer activation; actives 0.99% (n = 340,000); purified delta FosB, TAMRA-CDK5 oligo fluorescence polarization; percent of positive-control signal above neutral wells; P13346; activation, % at 25 µM;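 active = mean activation above about 17%, with every replicate also reaching it, limit read from the data, passing the limit was not always enough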
Target sequence (P13346 whole entry, looked up): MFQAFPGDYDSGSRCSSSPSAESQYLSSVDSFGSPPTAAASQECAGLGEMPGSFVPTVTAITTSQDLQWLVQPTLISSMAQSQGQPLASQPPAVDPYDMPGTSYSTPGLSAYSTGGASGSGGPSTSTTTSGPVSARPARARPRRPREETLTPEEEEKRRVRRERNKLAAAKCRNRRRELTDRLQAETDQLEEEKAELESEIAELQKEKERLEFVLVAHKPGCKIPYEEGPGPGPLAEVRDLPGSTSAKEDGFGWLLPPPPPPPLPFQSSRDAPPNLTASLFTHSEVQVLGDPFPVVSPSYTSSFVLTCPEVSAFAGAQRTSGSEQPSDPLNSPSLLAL
* marks the source's active call; other numbers are inactive results; [ ] = dose if it differs, or a comment. This is a sample that favours compounds with a hit; in the whole collection about 2.4% have one here.

Screening C/C(=N\NC(=O)CSCc1ccc(Cl)cc1)c1ccc(NC(=O)c2ccccc2)cc1 returned Rtt109 Vps75 0.8, miR-122 sensor -1.9 and dFosB act -8.9.
`O=C(C[C@@H]1CC[C@H]2[C@@H](COC[C@@H](O)CN2Cc2ccc3c(c2)OCO3)O1)Nc1ccc(-c2ccccc2)cc1` gave HIV Env fusion 18.8[16.7 µM], Cneo AK release -5.1, miR-122 sensor -6.9[16.7 µM] and INS-1E GSIS act -0.7.
For COC(=O)C1=C(C)N(Cc2ccc(Cl)cc2)C(=S)NC1c1cccc(F)c1 (configuration not stated) the results were HIV Env fusion 7.7.
Screening COc1ccc(OC)c(-c2cc(C(=O)Nc3c(C)nn(Cc4ccc(Cl)cc4)c3C)no2)c1 returned HIV Env fusion 87.4*, Cneo AK release 0.2, Rtt109 Vps75 9.9, miR-122 sensor -22.0, INS-1E GSIS act -23.4 and dFosB act -6.2.
For CCc1sc(N2[C@@H](C#N)[C@@H](c3ccccc3-c3ccc(F)cc3)[C@@H]2CO)nc1C the results were INS-1E GSIS act 2.7.
`CCCCCCn1c(N)c(C#N)c2ccc([N+](=O)[O-])cc2c1=O` gave HIV Env fusion 9.6, Rtt109 Vps75 -3.3, INS-1E GSIS act -6.5 and dFosB act -6.2.
`COc1cc(S(=O)(=O)NC2CCCCC2)ccc1Cl` gave Cneo AK release 1.8, Rtt109 Vps75 -5.4, miR-122 sensor 121.3*, INS-1E GSIS act 8.1 and dFosB act -1.9.
C[C@@H]1CN([C@H](C)CO)C(=O)c2cccc(NC(=O)c3ccc(-c4nccs4)cc3)c2O[C@@H]1CN(C)CC1CC1 was read as HIV Env fusion -10.9[16.7 µM], Cneo AK release 0.3, miR-122 sensor 5.7[16.7 µM] and INS-1E GSIS act 4.1.
For COc1ccccc1/C=C/CN1CCCC(CCC(=O)NCc2ccc(F)c(F)c2)C1 (configuration not stated) the results were HIV Env fusion 63.4*, Rtt109 Vps75 0.9, miR-122 sensor -1.5, INS-1E GSIS act -12.7 and dFosB act -0.4.
`CCN(CC(O)c1cccc(O)c1)C(=O)C12CC3CC(CC(C3)C1)C2` (configuration not stated) gave HIV Env fusion 74.1*, Cneo AK release -1.2, Rtt109 Vps75 0.4, miR-122 sensor -2.7, INS-1E GSIS act -30.3 and dFosB act -5.7.
`Cc1ccc(NC(=O)CNC(=O)c2cccs2)cc1S(=O)(=O)Nc1ccc(Cl)cc1` gave Cneo AK release -1.0, Rtt109 Vps75 5.0, miR-122 sensor 98.2*, INS-1E GSIS act -25.6 and dFosB act 0.0.
`Cc1nn(-c2nc3ccccc3[nH]2)c(=O)c2ccccc12` gave HIV Env fusion 71.5*, Rtt109 Vps75 -18.4, miR-122 sensor 5.8, INS-1E GSIS act 16.7 and dFosB act -13.3.
`Cc1ccc(Nc2cc(C)c3c(O)cccc3n2)cc1C` gave HIV Env fusion -115.5, Cneo AK release -6.4, Rtt109 Vps75 17.3, miR-122 sensor -2.2 and dFosB act 38.5*.
`C=C1CCN([C@H](C(=O)OCc2ccc(C)cc2)C(C)C)S(=O)(=O)c2ccccc21` gave HIV Env fusion 79.9*, Cneo AK release 2.3, Rtt109 Vps75 -5.4, miR-122 sensor -4.0, INS-1E GSIS act -13.5 and dFosB act -2.5.
Screening C[C@H](O)C#Cc1cnc2c(c1)C(=O)N([C@@H](C)CO)C[C@@H](C)[C@H](CN(C)CC1CCCCC1)O2 returned INS-1E GSIS act 19.6.
Screening C[C@@H]1CN([C@@H](C)CO)C(=O)c2cc(NS(=O)(=O)c3cn(C)cn3)ccc2O[C@@H]1CN(C)C(=O)Nc1cccc2ccccc12 returned Cneo AK release 89.9*, miR-122 sensor 11.9[16.7 µM] and INS-1E GSIS act 3.1.
For O=C(CN1CCCN(Cc2ccc(F)cc2Cl)C1=O)NC1CCCCCCC1 the results were HIV Env fusion 72.2*, Cneo AK release -3.0, Rtt109 Vps75 9.5, miR-122 sensor -6.7, INS-1E GSIS act -21.9 and dFosB act -3.1.
For Oc1ccc(-c2nc3c4c(ncn3n2)-c2ccccc2CC42CCCC2)cc1 the results were Rtt109 Vps75 1.7, INS-1E GSIS act 190.4* and dFosB act 4.0.
Screening CC(C)C#Cc1cnc2c(c1)C(=O)N([C@@H](C)CO)C[C@H](C)[C@@H](CN(C)C(=O)Cc1ccccn1)O2 returned HIV Env fusion -28.4[16.7 µM], Cneo AK release 1.1, miR-122 sensor -3.9[16.7 µM] and INS-1E GSIS act 1.0.
Screening C=CCNc1sc(C(=O)C2CC2)c(N)c1C#N returned Cneo AK release 0.6, Rtt109 Vps75 -7.8, miR-122 sensor 4.3, INS-1E GSIS act 64.7* and dFosB act -2.3.
`C[C@@H](NC(=O)C[C@@H]1CC[C@@H]2[C@H](COC[C@H](O)CN2Cc2cc(F)ccc2F)O1)c1ccccc1` gave HIV Env fusion 14.5[16.7 µM], Cneo AK release 112.3*, miR-122 sensor 3.6[16.7 µM] and INS-1E GSIS act -6.1.
Screening Cc1ccc(NC(=S)N/N=C/c2c(C)nn(-c3ccccc3)c2N2CCCC2)cc1 returned Rtt109 Vps75 -1.4, INS-1E GSIS act 64.0* and dFosB act -7.9.
For O=C(CN(C1CCCCC1)S(=O)(=O)c1ccc(F)cc1)Nc1ccc2c(c1)OCO2 the results were HIV Env fusion -25.3, Cneo AK release -0.3, Rtt109 Vps75 18.1, miR-122 sensor 246.6* and dFosB act -7.2.
For CCOC(=O)N1CCC(NC(=O)C2CCN(c3nc(-c4ccc(OC)cc4)no3)CC2)CC1 the results were HIV Env fusion 34.4*, Cneo AK release -0.9, Rtt109 Vps75 -2.8, miR-122 sensor -6.0 and dFosB act -8.7.
Screening Cc1oc2c(Cl)c(Cl)c(O)c(CN(C)C)c2c1C(=O)c1ccc(Cl)cc1 returned HIV Env fusion 64.2*, Cneo AK release 1.1, Rtt109 Vps75 -0.4, miR-122 sensor -6.6, INS-1E GSIS act -24.0 and dFosB act -10.7.
`COc1ccc2c3c([nH]c2c1)[C@H](CO)N(C(=O)c1ccccc1)CC31CN(S(=O)(=O)c2cccs2)C1` gave INS-1E GSIS act 25.6.
`CCN1[C@@H]2c3ccc(-c4cccc(OC)c4)c(=O)n3C[C@H]1[C@H](CO)[C@H]2C(=O)N(C)C` gave Cneo AK release -0.9 and INS-1E GSIS act 4.6.
C/C=C/c1ccc(C2[C@@H]3CN(Cc4cccc(OC)c4)C[C@H]2N3)cc1 (some centres not stated) was read as INS-1E GSIS act -18.5.
COc1ccc(OC)c(S(=O)(=O)Nc2ccc(C(C)=O)cc2)c1 was read as HIV Env fusion -101.7, Cneo AK release 0.6, Rtt109 Vps75 -4.7, miR-122 sensor 99.6* and dFosB act -1.2.
